Measured values of several laboratories.
Target: Ephrin type-A receptor 3 (EPHA3, Homo sapiens, UniProt P29320)
One construct used (P29320 21-983): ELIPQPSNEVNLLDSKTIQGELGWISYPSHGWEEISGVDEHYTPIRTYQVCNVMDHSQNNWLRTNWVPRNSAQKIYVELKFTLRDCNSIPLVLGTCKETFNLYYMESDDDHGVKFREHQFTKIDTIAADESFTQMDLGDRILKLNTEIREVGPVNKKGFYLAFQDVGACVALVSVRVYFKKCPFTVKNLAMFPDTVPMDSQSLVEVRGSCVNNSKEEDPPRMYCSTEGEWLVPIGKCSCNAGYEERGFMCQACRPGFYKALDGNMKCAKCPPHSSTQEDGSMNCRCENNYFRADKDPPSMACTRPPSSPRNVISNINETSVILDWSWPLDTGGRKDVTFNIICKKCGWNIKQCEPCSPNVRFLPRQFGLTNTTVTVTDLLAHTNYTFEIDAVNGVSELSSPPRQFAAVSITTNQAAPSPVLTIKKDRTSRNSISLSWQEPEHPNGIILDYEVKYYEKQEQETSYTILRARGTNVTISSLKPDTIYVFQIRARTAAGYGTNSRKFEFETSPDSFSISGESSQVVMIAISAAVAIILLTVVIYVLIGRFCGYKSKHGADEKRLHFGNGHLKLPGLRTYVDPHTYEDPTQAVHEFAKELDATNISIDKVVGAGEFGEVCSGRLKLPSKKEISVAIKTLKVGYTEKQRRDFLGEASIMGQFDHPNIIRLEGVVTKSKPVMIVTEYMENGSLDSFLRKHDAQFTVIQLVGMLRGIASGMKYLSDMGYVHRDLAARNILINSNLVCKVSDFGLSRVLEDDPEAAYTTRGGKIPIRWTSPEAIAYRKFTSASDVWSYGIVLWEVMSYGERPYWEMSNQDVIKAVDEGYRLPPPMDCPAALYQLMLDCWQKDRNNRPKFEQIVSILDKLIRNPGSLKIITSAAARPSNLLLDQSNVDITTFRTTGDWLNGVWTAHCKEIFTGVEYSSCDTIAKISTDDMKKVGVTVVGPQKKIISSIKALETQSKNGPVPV

Structure (SMILES) | read-out | technique | concentration | remaining binding [%]
O=C(Nc1c[nH]nc1C(=O)NC1CCNCC1)c1cc(F)cc(F)c1 | binding | competition with immobilised ligand | 1 µM | 100
CC(=O)Nc1c(C(C)=O)c(=O)n(C)c2nc(-c3ccc(Cl)cc3Cl)c(-c3ccc(Cl)cc3)cc12 | cell-free assay | competition with immobilised ligand | 1 µM | 100
COc1ncc2cc3ccccc3nc2c1C#N | cell-free assay | competition with immobilised ligand | 5 µM | 96
CC1=C(C#N)[C@@H](c2ccc3[nH]nc(C)c3c2)C(C#N)=C(c2ccc(Cl)cc2)N1 | cell-free assay | competition with immobilised ligand | 1 µM | 100
C[C@@H]1CCN(c2nccc(-c3cnn4ncccc34)n2)C1 | binding |  | 1 µM | 61
Nc1ncc2c(n1)-c1c([nH]c3ccc(C#CC4CC4)cc13)CCCC2 | binding | competition with immobilised ligand | 1 µM | 100
CC(=O)N1CCC(c2ccc(C(=O)NC3=NCCN3)cc2C(F)(F)F)CC1 | cell-free assay | competition with immobilised ligand | 1 µM | 95
O=C(NCCCN1CCOCC1)c1ccc(Nc2ncc(Cl)c(-c3ccc(Cl)s3)n2)cc1 | binding | competition with immobilised ligand | 1 µM | 63
COc1cnc(Nc2cccc(S(N)(=O)=O)c2)nc1N1CCN(c2ccccc2)C(=O)C1 | binding | competition with immobilised ligand | 1 µM | 98
Cn1nc(C(=O)NCc2ccc(C(=O)O)cc2)cc1-c1ccc2[nH]ccc2c1 | cell-free assay | competition with immobilised ligand | 0.1 µM | 89
O=C(c1ccc(Nc2ncc(Cl)c(-c3ccc(Cl)s3)n2)cc1)N1CCC(N2CCCC2)CC1 | binding | competition with immobilised ligand | 1 µM | 68
N[C@H]1CCN(c2nccc(-c3cnn4ncccc34)n2)C1 | binding |  | 1 µM | 98
C[C@@H](c1ccc(-n2cnc3c(N)ncnc32)cc1)N1CCc2nn(C)c(Cc3ccccc3)c2C1=O | binding | competition with immobilised ligand | 0.1 µM | 83
CN(C)c1nccc(-c2cnc3ncccn23)n1 | binding |  | 1 µM | 100
C[C@H](NC(=O)c1cnc2n1[C@](C)(Cc1ccc(C#N)cc1)C(=O)N2c1cc(Cl)c(F)c(Cl)c1)C(=O)NC1(c2ccccn2)CC1 | cell-free assay | competition with immobilised ligand | 1 µM | 88
F[C@@H]1CCN(c2nccc(-c3cnn4ncccc34)n2)C1 | binding |  | 1 µM | 90
CCN1CCN(Cc2ccc(C(=O)Nc3ccc(C)c(Oc4ccc5c(c4)CC(=O)N5)c3)cc2C(F)(F)F)CC1 | binding | competition with immobilised ligand | 1 µM | 76
CN(C)c1nccc(-c2cnn3ncccc23)n1 | binding |  | 1 µM | 90
C[C@H](c1cccc(C#N)c1)n1cc(Cl)cc(C(N)=O)c1=N | cell-free assay | competition with immobilised ligand | 1 µM | 100
CC1CCCN1c1nccc(-c2cnn3ncccc23)n1 (stereo not drawn) | binding |  | 1 µM | 97
c1cncc(-c2cccc(Nc3nccc(NC4CCCCC4)n3)c2)c1 | binding | competition with immobilised ligand | 10 µM | 68
